Laboratory results: ChEMBL document CHEMBL4152271, “Polypharmacological profile of 1,2-dihydro-2-oxo-pyridine-3-carboxamides in the endocannabinoid system” (Eur J Med Chem, 2018)
Calls of active or inactive are those of the source. No cut-off for these calls is given here.

Legend:
[1] = tested on: U-937; assay: Cytotoxicity against human U937 cells assessed as decrease in cell viability at 0.6 to 40 uM after 48 hrs by MTT assay; format: functional, cell-based
Method in brief: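 U251MG (EMEM, 10% FBS) or U937 (RPMI 1640, 10% FBS) cells plated at 4x10³/well for 24h, then exposed to compounds (0–40 µM) for 48 h at 37°C. MTT reduction, formazan read at 595 nm. Viability as % of untreated control. Five independent experiments in triplicate, mean ± SD, ANOVA with Bonferroni.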

[2] = target: T1, Monoglyceride lipase (Homo sapiens, UniProt Q99685); assay: Inhibition of MAGL in human U937 cells using 2-OG containing […] as substrate preincubated for 30 mins followed by substrate addition and measured after 15 mins by liquid scintillation spectroscopic method; format: cell-based
T1 sequence (Q99685 whole entry): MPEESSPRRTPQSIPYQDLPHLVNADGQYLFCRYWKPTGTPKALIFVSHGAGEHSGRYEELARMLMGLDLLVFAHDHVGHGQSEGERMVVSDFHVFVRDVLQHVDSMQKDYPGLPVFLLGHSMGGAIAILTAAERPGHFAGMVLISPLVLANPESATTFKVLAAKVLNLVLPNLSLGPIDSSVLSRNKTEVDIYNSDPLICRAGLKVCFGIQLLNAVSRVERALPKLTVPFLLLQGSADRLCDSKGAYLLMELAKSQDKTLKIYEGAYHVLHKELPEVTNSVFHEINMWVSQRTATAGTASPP
Method in brief: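 U937 cell homogenate (100 µg) in 10 mM Tris-HCl, 1 mM EDTA, pH 8, 0.1% fatty acid-free BSA. Compound at 10 µM screening concentration, 30 min at 37 °C. FAAH: 100 nM AEA with 1 nM [³H]AEA tracer. MAGL: 1 µM 2-OG with 1 nM tritiated tracer. Both 15 min at 37 °C, stopped with CHCl₃:MeOH (1:1), aqueous phase counted.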

[3] = target: T2, Lysophosphatidylserine lipase ABHD12 (Homo sapiens, UniProt Q8N2K0); assay: Inhibition of human ABHD12 expressed in HEK293 cells using 2-OG as substrate preincubated for 30 mins followed by substrate addition and measured after 5 mins by liquid scintillation spectroscopic method; format: cell-based
T2 sequence (Q8N2K0 whole entry): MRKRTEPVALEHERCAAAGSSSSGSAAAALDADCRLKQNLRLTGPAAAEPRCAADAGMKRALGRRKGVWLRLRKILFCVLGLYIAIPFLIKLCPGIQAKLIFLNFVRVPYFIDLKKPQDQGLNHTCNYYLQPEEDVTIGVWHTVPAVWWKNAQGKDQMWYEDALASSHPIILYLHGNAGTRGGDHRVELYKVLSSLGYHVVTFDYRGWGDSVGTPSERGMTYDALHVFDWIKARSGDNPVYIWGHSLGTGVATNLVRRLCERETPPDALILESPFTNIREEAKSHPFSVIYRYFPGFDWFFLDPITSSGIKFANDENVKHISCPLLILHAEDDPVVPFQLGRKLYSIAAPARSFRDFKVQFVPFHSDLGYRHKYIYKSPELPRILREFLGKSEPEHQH
Method in brief: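 Homogenate (40 µg) of HEK293 cells stably transfected with hABHD6 or hABHD12, compound preincubated 30 min at 37 °C in […], 0.1% BSA, pH 7.6. DMSO vehicle; WWL70 10 µM or THL 20 µM as positive controls. 10 µM 2-OG added for 5 min at 37 °C, stopped with CHCl₃:MeOH. Aqueous phase counted; no-enzyme blanks and non-transfected HEK293 hydrolysis subtracted.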

[4] = target: Cannabinoid receptor 2 (Homo sapiens, UniProt P34972); assay: Agonist activity at human CB2 receptor expressed in CHO cell membranes after 90 mins by [35S]GTPgammaS binding assay; format: functional
Chain of Cannabinoid receptor 2 (P34972 whole entry): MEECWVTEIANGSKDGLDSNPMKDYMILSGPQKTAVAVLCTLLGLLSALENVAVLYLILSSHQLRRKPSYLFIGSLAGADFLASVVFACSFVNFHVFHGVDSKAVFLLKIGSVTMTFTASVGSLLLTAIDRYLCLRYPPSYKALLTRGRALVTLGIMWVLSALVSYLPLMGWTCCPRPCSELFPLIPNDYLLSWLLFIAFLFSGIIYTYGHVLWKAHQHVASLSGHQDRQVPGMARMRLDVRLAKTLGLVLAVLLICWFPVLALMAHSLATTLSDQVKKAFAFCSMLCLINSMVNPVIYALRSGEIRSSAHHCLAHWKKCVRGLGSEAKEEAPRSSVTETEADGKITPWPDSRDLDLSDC
Method in brief: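 Membranes (5 µg) of hCB2-expressing cells in 50 mM Tris-HCl, 3 mM MgCl₂, 0.2 mM EDTA, 100 mM NaCl, 0.5% fatty acid-free BSA, pH 7.4, with 10 µM GDP and 0.1 nM [³⁵S]GTPγS. Kept on ice, started by vehicle or compound, 90 min at 30 °C. Nonspecific binding with 10 µM GTPγS. Filtered on GF/B, radioactivity counted. At least three experiments in triplicate, mean ± SD.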

Q: What does the source list for COc1ccc(-c2cn(Cc3ccc(F)cc3)c(=O)c(C(=O)NC3CCCCCC3)c2C)cc1?
A: Activity [1]: Active; IC50 [2]: > 10000 nM; IC50 [3]: > 10000 nM

Q: Which results are given for Cc1c(Br)cn(Cc2ccc(F)cc2)c(=O)c1C(=O)NC1CCCCCC1?
A: Activity [1]: Active; EC50 [4]: 1.1 nM; IC50 [2]: > 10000 nM; IC50 [3]: 2100 nM

Q: With Cc1c(Br)cnc(OCc2ccc(F)cc2)c1C(=O)NC1CCCCCC1 as the molecule, how does the Activity [1] read?
A: The Activity was “Active”.

Q: And the EC50 [4]?
A: The EC50 was 687 nM.

Q: What about the IC50 [2] of the same molecule?
A: The IC50 was > 10000 nM.

Q: What about the IC50 [3] of the same molecule?
A: The IC50 was > 10000 nM.
